Measured values published in PMC9150435 (Nature, 2021).
Changes are numbered by the printed parent chain. pEC50: −log10 of the molar value. Values belong to the molecule of their own block, whether it stands above or below them.

How the values were obtained:
[1] = target: T1, MRGPRX2 mutants (Homo sapiens, UniProt Q96LB1, I135A); assay: BRET2 Gq activation, MRGPRX2 mutants; format: cell-based; details: MRGPRX2 I135(ICL2)A
T1 sequence (Q96LB1 1-330 I135A): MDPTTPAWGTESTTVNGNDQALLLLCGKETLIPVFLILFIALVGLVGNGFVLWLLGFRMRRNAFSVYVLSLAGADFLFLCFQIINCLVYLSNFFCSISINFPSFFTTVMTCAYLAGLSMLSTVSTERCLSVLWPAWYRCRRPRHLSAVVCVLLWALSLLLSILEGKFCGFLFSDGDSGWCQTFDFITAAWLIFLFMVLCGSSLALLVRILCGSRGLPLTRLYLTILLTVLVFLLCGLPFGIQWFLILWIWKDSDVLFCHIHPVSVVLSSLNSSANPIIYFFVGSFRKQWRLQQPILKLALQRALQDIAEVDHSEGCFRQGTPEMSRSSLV

[2] = system: MRGPRX2 mutants; assay: BRET2 Gq activation, MRGPRX2 mutants; format: cell-based, human
[3] = target: T1, MRGPRX2 mutants; assay: BRET2 Gi1 activation, MRGPRX2 mutants; format: cell-based; details: MRGPRX2 I135(ICL2)A
[4] = system: MRGPRX2 mutants; assay: BRET2 Gi1 activation, MRGPRX2 mutants; format: cell-based, human; details: MRGPRX2 R214A, L216A
[5] = target: MRGPRX4 (Homo sapiens, UniProt Q96LA9); assay: FLIPR Ca2+ assay, agonist mode, MRGPRX4 stable cells; format: cell-based; details: read-out: EC50, MRGPRX4 agonist
Chain of MRGPRX4 (Homo sapiens, UniProt Q96LA9) (Q96LA9 whole entry): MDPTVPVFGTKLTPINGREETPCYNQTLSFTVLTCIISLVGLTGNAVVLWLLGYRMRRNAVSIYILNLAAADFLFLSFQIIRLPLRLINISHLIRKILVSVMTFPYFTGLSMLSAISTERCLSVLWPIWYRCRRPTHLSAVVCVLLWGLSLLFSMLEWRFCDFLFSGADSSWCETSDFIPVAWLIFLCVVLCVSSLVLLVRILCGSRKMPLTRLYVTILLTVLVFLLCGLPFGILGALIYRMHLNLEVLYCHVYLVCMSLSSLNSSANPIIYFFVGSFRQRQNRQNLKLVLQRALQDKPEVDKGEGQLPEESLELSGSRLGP

[6] = system: Kir6.2/SUR1 potassium channel; assay: Whole-cell electrophysiology, Kir6.2/SUR1 current inhibition in HEK293 cells; format: cell-based, human
[7] = system: 320 GPCRs; assay: PRESTO-Tango GPCRome screening; format: cell-based; details: 3 μM
In short: (§1)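 HTLA cells in DMEM + 1% dialyzed FBS were PEI-transfected in-plate with PRESTO-Tango receptor DNA (17 ng/well). After overnight culture, test compound at 3 μM final was added for 18–20 h without medium change. Luminescence read 20 min after Bright-Glo. Assay control: D2 receptor with 0.1 mM quinpirole. Output is fold over basal RLU (n=4 technical replicates); receptors exceeding 3-fold basal were repeated as full dose–response.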

[8] = target: MRGPRX1 (Homo sapiens, UniProt Q96LB2); assay: PRESTO-Tango single-point and concentration-response assay at MRGPRX1; format: cell-based
Chain of MRGPRX1 (Q96LB2 whole entry): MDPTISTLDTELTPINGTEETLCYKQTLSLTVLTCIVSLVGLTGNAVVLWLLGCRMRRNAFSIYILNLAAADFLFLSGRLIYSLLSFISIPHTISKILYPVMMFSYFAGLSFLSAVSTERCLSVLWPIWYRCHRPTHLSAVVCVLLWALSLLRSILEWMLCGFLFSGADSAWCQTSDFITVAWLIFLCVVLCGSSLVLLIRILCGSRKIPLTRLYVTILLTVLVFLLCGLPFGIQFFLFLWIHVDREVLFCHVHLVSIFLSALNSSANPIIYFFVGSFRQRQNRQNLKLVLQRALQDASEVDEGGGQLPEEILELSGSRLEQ
In short: as §1

[9] = target: MRGPRX4 mutants (Homo sapiens, UniProt Q96LA9, Y130A); assay: BRET2 Gq activation, MRGPRX4 mutants; format: cell-based; details: MRGPRX4 Y130(ICL2)A
Chain of MRGPRX4 mutants (Homo sapiens, UniProt Q96LA9, Y130A) (Q96LA9 whole entry Y130A): as the sequence (Q96LA9 whole entry) above, with Y130A counted along it

[10] = system: MRGPRX4 mutants; assay: BRET2 Gq activation, MRGPRX4 mutants; format: cell-based, human; details: MRGPRX4 pocket mutants
[11] = target: MRGPRX4 Leu83Ser (Homo sapiens, UniProt Q96LA9, L83S); assay: Agonist potency at MRGPRX4 Leu83Ser variant; format: cell-based
Chain of MRGPRX4 Leu83Ser (Q96LA9 whole entry L83S): as the sequence (Q96LA9 whole entry) above, with L83S counted along it

[12] = system: MRGPRX4; details: previously identified; cited from earlier work
[13] = target: T2, MRGPRX2 mutants (Homo sapiens, UniProt Q96LB1, F170A); assay: BRET2 Gq activation, MRGPRX2 mutants; format: cell-based; details: MRGPRX2 F170(ECL2)A
T2 sequence (Q96LB1 1-330 F170A): T1 sequence (Q96LB1 1-330 I135A) with A135I, F170A

[14] = target: T3, MRGPRX2 mutants (Homo sapiens, UniProt Q96LB1, W243A); assay: BRET2 Gq activation, MRGPRX2 mutants; format: cell-based; details: MRGPRX2 W243A
T3 sequence (Q96LB1 1-330 W243A): T1 sequence (Q96LB1 1-330 I135A) with A135I, W243A

- effect of I135A mutation on stimulated Gq activation [1]: greatly reduced
- effect of I135A mutation on stimulated Gi1 activation [3]: attenuate
Molecule: CN(C)[C@@H]1CCN(c2cc(-c3ccccc3)nc3ccnn23)C1 [(R)-ZINC-3573]
- effect of D184A and E164A substitutions on agonist stimulated Gq activation ([2]; MRGPRX2 D184A, E164A): impaired the efficacy
- effect of most alanine mutations in the (R)-ZINC-3573 pocket ([2]; MRGPRX2 pocket alanine mutants): greatly reduced the efficacy
- effect of ICL3 mutations R214A and L216A on stimulated Gi1 activation [4]: impairs

- pEC50 [5]: 6.82
- activity against MRGPRX1 in concentration-response assay ([8]; full dose-response repeat): not replicated
- activity at MRGPRX1, fold of basal levels of relative luminescence units ([8]; single-point assay, 3 μM): more than 3 fold
- effect of Y130A mutation on agonist potency [9]: reduced the agonist potency
- effect of Leu83Ser mutation on agonist potency [11]: greatly attenuated the potency
Molecule: C[C@]12CC3CC(C(=O)N[C@H](Cc4ccccc4)C(=O)O)(C1)C[C@@](C)(C3)C2 [MS47134]
- selectivity over Kir6.2/SUR1 channel compared to nateglinide [6]: higher selectivity
- improved selectivity for MRGPRX4 over the Kir6.2/SUR1 potassium channel ([6]; MRGPRX4 FLIPR vs Kir6.2/SUR1 current inhibition): 47 fold
- off-target agonist or antagonist activity across GPCRome [7]: activity only at MRGPRX4 and MRGPRX1
- effect of most mutations surrounding MS47134 on potency [10]: greatly affected its potency

- effect of Leu83Ser mutation on agonist potency [11]: greatly attenuated the potency
Molecule: CC(C)[C@H]1CC[C@H](C(=O)N[C@H](Cc2ccccc2)C(=O)O)CC1 [nateglinide]
- MRGPRX4 agonist potency [12]: low micromolar agonist

- effect of F170A mutation on agonist stimulated Gq activation [13]: reduced the potency
- effect of I135A mutation on stimulated Gq activation [1]: greatly reduced
- effect of W243A mutation on agonist stimulated Gq activation [14]: abolished the activity
- effect of I135A mutation on stimulated Gi1 activation [3]: attenuate
Molecule: cortistatin-14 (PCKNFFWKTFSSCK)
- effect of ICL3 mutations R214A and L216A on stimulated Gi1 activation [4]: impairs
